# Source: ChEMBL document CHEMBL3596098, “Insights into the interaction of negative allosteric modulators with the metabotropic glutamate receptor 5: discovery and computational modeling of a new series of ligands with nanomolar affinity” (Bioorg Med Chem, 2015)
# Biological target: Metabotropic glutamate receptor 5 (Rattus norvegicus, UniProt P31424)
# Assay: Displacement of [3H]MPEP from mGluR5 receptor in Sprague-Dawley rat forebrain membrane after 60 mins by liquid scintillation spectrometry
# Metabotropic glutamate receptor 5 (Rattus norvegicus, UniProt P31424), sequence (P31424 whole entry): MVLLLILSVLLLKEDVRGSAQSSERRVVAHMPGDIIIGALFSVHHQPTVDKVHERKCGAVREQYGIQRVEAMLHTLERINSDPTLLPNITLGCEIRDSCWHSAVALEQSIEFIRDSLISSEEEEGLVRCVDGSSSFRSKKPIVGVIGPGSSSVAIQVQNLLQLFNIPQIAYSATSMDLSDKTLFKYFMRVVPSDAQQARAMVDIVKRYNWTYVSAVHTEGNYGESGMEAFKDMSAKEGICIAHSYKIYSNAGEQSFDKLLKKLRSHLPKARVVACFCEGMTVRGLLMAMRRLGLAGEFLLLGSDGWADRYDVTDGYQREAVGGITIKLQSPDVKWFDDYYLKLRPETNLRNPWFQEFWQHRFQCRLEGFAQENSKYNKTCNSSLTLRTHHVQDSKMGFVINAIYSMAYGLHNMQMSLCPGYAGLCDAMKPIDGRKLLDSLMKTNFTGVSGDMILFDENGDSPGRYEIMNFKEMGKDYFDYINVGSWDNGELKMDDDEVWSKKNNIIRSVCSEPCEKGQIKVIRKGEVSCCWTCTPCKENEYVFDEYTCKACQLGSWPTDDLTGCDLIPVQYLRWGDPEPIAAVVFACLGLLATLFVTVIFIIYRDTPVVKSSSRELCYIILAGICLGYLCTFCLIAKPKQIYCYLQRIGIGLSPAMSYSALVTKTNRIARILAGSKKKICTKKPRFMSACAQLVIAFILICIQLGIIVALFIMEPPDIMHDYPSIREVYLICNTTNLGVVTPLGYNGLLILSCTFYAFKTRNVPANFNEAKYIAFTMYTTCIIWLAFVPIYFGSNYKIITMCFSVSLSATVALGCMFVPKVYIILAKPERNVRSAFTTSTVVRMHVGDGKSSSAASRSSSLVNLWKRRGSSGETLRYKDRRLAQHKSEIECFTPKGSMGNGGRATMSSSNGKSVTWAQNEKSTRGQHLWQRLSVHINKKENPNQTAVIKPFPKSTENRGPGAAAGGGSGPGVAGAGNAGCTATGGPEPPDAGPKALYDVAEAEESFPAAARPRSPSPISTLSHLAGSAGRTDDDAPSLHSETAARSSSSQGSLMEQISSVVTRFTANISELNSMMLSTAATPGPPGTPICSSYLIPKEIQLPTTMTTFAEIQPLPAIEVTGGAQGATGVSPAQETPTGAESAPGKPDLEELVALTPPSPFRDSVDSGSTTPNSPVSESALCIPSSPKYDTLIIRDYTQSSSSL
row,Ki [nM],SMILES
1,0.1,O=[N+]([O-])c1cccnc1N1CCC(=CC#Cc2ccccn2)CC1
2,0.6,O=[N+]([O-])c1cccnc1N1CCC(=CC#Cc2ccccc2)CC1
3,1.3,C=Cc1ccc([N+](=O)[O-])c(N2CCN(C(=O)C#Cc3ccccc3)CC2)n1
4,1.8,O=C(C#Cc1ccccc1)N1CCN(c2ccccc2[N+](=O)[O-])CC1
5,313,CN1CC(=O)N=C1NC(=O)Nc1cccc(Cl)c1 [FENOBAM ANHYDROUS]
6,117,O=[N+]([O-])c1cccnc1N1CCN(CC#Cc2ccccc2)CC1
7,92,Cc1cccc(C#CC=C2CCN(c3ccccc3)CC2)n1
8,2.9,Cc1cccc(C#CC=C2CCN(c3ncc(-c4ccccc4)cc3C#N)CC2)n1
9,0.4,Cc1cccc(C#CC=C2CCN(c3ncccc3[N+](=O)[O-])CC2)c1
10,0.6,O=C(C#Cc1ccccc1)N1CCN(c2ncccc2[N+](=O)[O-])CC1
11,0.2,Cc1cccc(C#CC=C2CCN(c3ccccc3[N+](=O)[O-])CC2)n1
12,> 1000,O=C(c1ccc(-c2ccccc2)cc1)N1CCN(c2ncccc2[N+](=O)[O-])CC1
13,0.4,O=[N+]([O-])c1cccnc1N1CCC(=CC#Cc2cccc(Cl)c2)CC1
14,> 10000,O=C(c1ccccc1-c1ccccc1)N1CCN(c2ncccc2[N+](=O)[O-])CC1
15,> 1000,O=C(c1cnc2ccccc2n1)N1CCN(c2ncccc2[N+](=O)[O-])CC1
16,0.4,Cc1ccc([N+](=O)[O-])c(N2CCC(=CC#Cc3ccc(C#N)cn3)CC2)n1
17,> 10000,Cc1ccc([N+](=O)[O-])c(N2CCN(C(=O)c3cccc(-c4ccccc4)c3)CC2)n1
18,0.03,Cc1cccc(C#CC=C2CCN(c3ncccc3[N+](=O)[O-])CC2)n1

# Biological target: T1, Metabotropic glutamate receptor 5 (Homo sapiens, UniProt P41594)
# Assay: Displacement of [3H]MPEP from human cloned mGluR5 receptor expressed in CHO-T-Rex cells after 60 mins by liquid scintillation spectrometry
# Format: cell-based
# Target sequence in this assay (P41594 whole entry): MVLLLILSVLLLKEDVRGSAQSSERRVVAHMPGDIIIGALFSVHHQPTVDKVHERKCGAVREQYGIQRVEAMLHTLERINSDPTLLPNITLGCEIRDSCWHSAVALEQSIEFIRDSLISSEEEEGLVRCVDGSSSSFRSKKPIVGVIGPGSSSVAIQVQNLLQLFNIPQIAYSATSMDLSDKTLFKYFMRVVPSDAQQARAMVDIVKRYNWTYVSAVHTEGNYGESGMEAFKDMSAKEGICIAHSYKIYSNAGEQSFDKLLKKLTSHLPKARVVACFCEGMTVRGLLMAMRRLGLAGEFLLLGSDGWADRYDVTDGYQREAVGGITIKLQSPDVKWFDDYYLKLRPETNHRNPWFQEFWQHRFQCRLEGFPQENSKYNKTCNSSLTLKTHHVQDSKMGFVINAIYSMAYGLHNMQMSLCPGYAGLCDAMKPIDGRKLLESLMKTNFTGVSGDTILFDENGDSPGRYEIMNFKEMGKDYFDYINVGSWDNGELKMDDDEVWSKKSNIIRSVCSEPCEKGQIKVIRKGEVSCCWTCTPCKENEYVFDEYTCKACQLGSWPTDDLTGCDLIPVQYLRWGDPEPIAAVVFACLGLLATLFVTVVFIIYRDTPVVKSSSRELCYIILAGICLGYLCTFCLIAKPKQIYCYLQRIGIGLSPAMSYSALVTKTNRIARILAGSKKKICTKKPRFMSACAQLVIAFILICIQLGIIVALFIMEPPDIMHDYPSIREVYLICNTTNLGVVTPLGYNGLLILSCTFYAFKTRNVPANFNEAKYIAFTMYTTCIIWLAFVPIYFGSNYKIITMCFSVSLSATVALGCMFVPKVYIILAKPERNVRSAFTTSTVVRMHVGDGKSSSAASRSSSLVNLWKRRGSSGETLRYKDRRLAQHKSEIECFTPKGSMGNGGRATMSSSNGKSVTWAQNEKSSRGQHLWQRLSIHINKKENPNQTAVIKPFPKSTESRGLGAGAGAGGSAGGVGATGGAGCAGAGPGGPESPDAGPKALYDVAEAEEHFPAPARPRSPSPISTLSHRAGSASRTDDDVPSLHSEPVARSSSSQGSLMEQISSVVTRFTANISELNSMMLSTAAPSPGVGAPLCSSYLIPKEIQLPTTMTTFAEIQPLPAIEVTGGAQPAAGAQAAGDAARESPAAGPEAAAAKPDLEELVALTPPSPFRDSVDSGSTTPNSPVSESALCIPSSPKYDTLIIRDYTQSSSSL
row,Ki [nM],SMILES
1,0.3,O=[N+]([O-])c1cccnc1N1CCC(=CC#Cc2ccccn2)CC1
2,0.4,O=[N+]([O-])c1cccnc1N1CCC(=CC#Cc2ccccc2)CC1
3,283,N#Cc1cc(Cl)cc(C#CC=C2CCN(c3ncccc3[N+](=O)[O-])CC2)c1
4,0.4,O=C(C#Cc1ccccc1)N1CCN(c2ccccc2[N+](=O)[O-])CC1
5,162,CN1CC(=O)N=C1NC(=O)Nc1cccc(Cl)c1 [FENOBAM ANHYDROUS]
6,60.7,O=[N+]([O-])c1cccnc1N1CCN(CC#Cc2ccccc2)CC1
7,264,Cc1cccc(C#C/C=C2/CCCN(c3nc(C)ccc3[N+](=O)[O-])C2)n1
8,29.2,Cc1cccc(C#CC=C2CCN(c3ccccc3)CC2)n1
9,0.5,Cc1cccc(C#CC=C2CCN(c3ncc(-c4ccccc4)cc3C#N)CC2)n1
10,0.3,Cc1cccc(C#CC=C2CCN(c3ncccc3[N+](=O)[O-])CC2)c1
11,0.5,O=C(C#Cc1ccccc1)N1CCN(c2ncccc2[N+](=O)[O-])CC1
12,0.3,Cc1cccc(C#CC=C2CCN(c3ccccc3[N+](=O)[O-])CC2)n1
13,> 10000,O=C(c1ccc(-c2ccccc2)cc1)N1CCN(c2ncccc2[N+](=O)[O-])CC1
14,0.5,O=[N+]([O-])c1cccnc1N1CCC(=CC#Cc2cccc(Cl)c2)CC1
15,> 10000,O=C(c1ccccc1-c1ccccc1)N1CCN(c2ncccc2[N+](=O)[O-])CC1
16,> 10000,O=C(c1cnc2ccccc2n1)N1CCN(c2ncccc2[N+](=O)[O-])CC1
17,0.3,Cc1ccc([N+](=O)[O-])c(N2CCC(=CC#Cc3ccc(C#N)cn3)CC2)n1
18,> 10000,Cc1ccc([N+](=O)[O-])c(N2CCN(C(=O)c3cccc(-c4ccccc4)c3)CC2)n1
19,> 1000,CC1(C)CN(c2ccc(C#CC=C3CCN(c4ncccc4[N+](=O)[O-])CC3)cc2)C1=O
20,0.5,Cc1cccc(C#CC=C2CCN(c3ncccc3[N+](=O)[O-])CC2)n1

# Biological target: T1, Metabotropic glutamate receptor 5
# Assay: Negative allosteric modulatory activity at human cloned mGluR5 receptor expressed in CHO-T-Rex cells assessed as inhibiton of quisqualate-induced calcium mobilization treated 10 mins prior to agonist application by fluorescence analysis
# Format: functional, cell-based
# In short: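 CHO T-REx cells expressing human mGlu5, induced 18 h with 3 ng/mL tetracycline and seeded at 80,000 cells/well. Loaded 1 h at 37 °C with 2 µM Fluo-4/AM in HBSS with 20 mM HEPES and 2.5 mM probenecid, then washed. Compound (0.5% DMSO final) added 10 min before quisqualate at its daily EC80. Peak minus basal fluorescence read every 1.5 s for 60 s.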
# Target sequence in this assay (P41594 whole entry): as above
row,IC50 [nM],SMILES
1,0.4,O=[N+]([O-])c1cccnc1N1CCC(=CC#Cc2ccccn2)CC1
2,2.8,O=[N+]([O-])c1cccnc1N1CCC(=CC#Cc2ccccc2)CC1
3,42,C=Cc1ccc([N+](=O)[O-])c(N2CCN(C(=O)C#Cc3ccccc3)CC2)n1
4,36.3,CN1CC(=O)N=C1NC(=O)Nc1cccc(Cl)c1 [FENOBAM ANHYDROUS]
5,55,Cc1cccc(C#CC=C2CCN(c3ccccc3)CC2)n1
6,9.7,Cc1cccc(C#CC=C2CCN(c3ncc(-c4ccccc4)cc3C#N)CC2)n1
7,1.8,Cc1cccc(C#CC=C2CCN(c3ncccc3[N+](=O)[O-])CC2)c1
8,0.9,O=C(C#Cc1ccccc1)N1CCN(c2ncccc2[N+](=O)[O-])CC1
9,10.4,Cc1cccc(C#CC=C2CCN(c3ccccc3[N+](=O)[O-])CC2)n1
10,3.8,O=[N+]([O-])c1cccnc1N1CCC(=CC#Cc2cccc(Cl)c2)CC1
11,1.3,Cc1ccc([N+](=O)[O-])c(N2CCC(=CC#Cc3ccc(C#N)cn3)CC2)n1
12,0.8,Cc1cccc(C#CC=C2CCN(c3ncccc3[N+](=O)[O-])CC2)n1

# Biological target: T2, Metabotropic glutamate receptor 1 (Rattus norvegicus, UniProt P23385)
# Assay: Displacement of [3H]R214127 from rat cloned mGluR1 receptor expressed in CHO-T-Rex cells after 30 mins by liquid scintillation spectrometry
# Format: cell-based
# In short: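 CHO T-REx cells stably expressing rat mGlu1, derepressed by 1 µg/mL tetracycline for 18 h. Nonspecific binding with 1 µM R214127. Filtration, scintillation counting. Ki by Cheng-Prusoff.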
# T2 sequence (P23385 whole entry): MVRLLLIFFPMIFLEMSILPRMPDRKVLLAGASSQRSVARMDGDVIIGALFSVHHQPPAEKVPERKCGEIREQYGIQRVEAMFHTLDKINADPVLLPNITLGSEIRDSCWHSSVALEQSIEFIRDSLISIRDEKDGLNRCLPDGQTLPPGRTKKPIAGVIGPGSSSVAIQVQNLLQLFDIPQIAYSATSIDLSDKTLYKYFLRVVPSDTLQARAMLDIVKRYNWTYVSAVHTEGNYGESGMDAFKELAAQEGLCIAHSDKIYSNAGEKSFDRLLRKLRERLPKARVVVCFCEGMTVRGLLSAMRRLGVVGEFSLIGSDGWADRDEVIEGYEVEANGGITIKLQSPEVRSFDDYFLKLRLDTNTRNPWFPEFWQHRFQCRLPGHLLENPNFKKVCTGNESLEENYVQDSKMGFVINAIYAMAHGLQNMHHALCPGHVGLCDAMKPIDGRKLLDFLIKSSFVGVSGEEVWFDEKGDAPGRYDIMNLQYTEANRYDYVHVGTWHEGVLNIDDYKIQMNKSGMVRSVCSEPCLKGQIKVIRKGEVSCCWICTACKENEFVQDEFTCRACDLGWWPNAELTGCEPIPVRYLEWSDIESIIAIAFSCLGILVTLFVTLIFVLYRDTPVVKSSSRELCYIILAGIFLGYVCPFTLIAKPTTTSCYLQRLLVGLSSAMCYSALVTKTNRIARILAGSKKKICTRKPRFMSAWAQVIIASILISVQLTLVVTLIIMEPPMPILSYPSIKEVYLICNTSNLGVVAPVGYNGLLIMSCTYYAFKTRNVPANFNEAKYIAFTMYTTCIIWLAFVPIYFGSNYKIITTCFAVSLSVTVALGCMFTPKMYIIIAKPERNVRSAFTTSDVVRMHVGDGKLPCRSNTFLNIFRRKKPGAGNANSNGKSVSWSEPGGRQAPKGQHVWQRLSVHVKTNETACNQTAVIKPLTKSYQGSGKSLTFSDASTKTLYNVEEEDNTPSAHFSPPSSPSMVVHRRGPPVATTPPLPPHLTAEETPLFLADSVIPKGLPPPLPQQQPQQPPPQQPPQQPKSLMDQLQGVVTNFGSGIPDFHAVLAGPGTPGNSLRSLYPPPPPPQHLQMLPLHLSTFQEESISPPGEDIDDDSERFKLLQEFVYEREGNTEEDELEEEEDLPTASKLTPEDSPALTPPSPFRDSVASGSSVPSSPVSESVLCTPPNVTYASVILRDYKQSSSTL
row,Ki [nM],SMILES
1,39.1,O=[N+]([O-])c1cccnc1N1CCC(=CC#Cc2ccccn2)CC1
2,4.8,O=[N+]([O-])c1cccnc1N1CCC(=CC#Cc2ccccc2)CC1
3,54.2,C=Cc1ccc([N+](=O)[O-])c(N2CCN(C(=O)C#Cc3ccccc3)CC2)n1
4,> 10000,Cc1nc(C#Cc2ccc(-c3cccnc3)nc2)cs1
5,> 1000,N#Cc1cc(Cl)cc(C#CC=C2CCN(c3ncccc3[N+](=O)[O-])CC2)c1
6,69.3,O=C(C#Cc1ccccc1)N1CCN(c2ccccc2[N+](=O)[O-])CC1
7,> 1000,O=[N+]([O-])c1cccnc1N1CCN(CC#Cc2ccccc2)CC1
8,> 1000,Cc1cccc(C#C/C=C2/CCCN(c3nc(C)ccc3[N+](=O)[O-])C2)n1
9,443,Cc1cccc(C#CC=C2CCN(c3ncc(-c4ccccc4)cc3C#N)CC2)n1
10,18.6,Cc1cccc(C#CC=C2CCN(c3ncccc3[N+](=O)[O-])CC2)c1
11,> 10000,Cc1cccc(C#Cc2ccccc2)n1
12,96.8,O=C(C#Cc1ccccc1)N1CCN(c2ncccc2[N+](=O)[O-])CC1
13,70.7,Cc1cccc(C#CC=C2CCN(c3ccccc3[N+](=O)[O-])CC2)n1
14,18.6,O=[N+]([O-])c1cccnc1N1CCC(=CC#Cc2cccc(Cl)c2)CC1
15,190,Cc1ccc([N+](=O)[O-])c(N2CCC(=CC#Cc3ccc(C#N)cn3)CC2)n1
16,184,Cc1cccc(C#CC=C2CCN(c3ncccc3[N+](=O)[O-])CC2)n1
17,> 10000,Cc1nc(C#Cc2cccnc2)cs1

# Biological target: T2, Metabotropic glutamate receptor 1
# Assay: Negative allosteric modulatory activity at rat cloned mGluR1 receptor expressed in CHO-T-Rex cells assessed as inhibiton of quisqualate-induced calcium mobilization treated 10 mins prior to agonist application by fluorescence analysis
# Format: functional, cell-based
# In short: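 CHO T-REx cells expressing rat mGlu1, induced 18 h with 10 ng/mL tetracycline and seeded at 80,000 cells/well. Loaded with 2 µM Fluo-4/AM (1 h, 37 °C, HBSS/HEPES/probenecid), then washed. Compound (0.5% DMSO final) given 10 min before quisqualate at its daily EC80. Peak minus basal fluorescence recorded over 60 s. Three independent experiments.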
row,IC50 [nM],SMILES
1,207,O=[N+]([O-])c1cccnc1N1CCC(=CC#Cc2ccccn2)CC1
2,39.3,O=[N+]([O-])c1cccnc1N1CCC(=CC#Cc2ccccc2)CC1
3,543,Cc1cccc(C#CC=C2CCN(c3ncccc3[N+](=O)[O-])CC2)c1
4,271,O=C(C#Cc1ccccc1)N1CCN(c2ncccc2[N+](=O)[O-])CC1
5,551,Cc1cccc(C#CC=C2CCN(c3ccccc3[N+](=O)[O-])CC2)n1
6,1340,O=[N+]([O-])c1cccnc1N1CCC(=CC#Cc2cccc(Cl)c2)CC1
7,448,Cc1cccc(C#CC=C2CCN(c3ncccc3[N+](=O)[O-])CC2)n1

# Biological target: T1, Metabotropic glutamate receptor 5
# Assay: Non-competitive antagonist activity at human cloned mGluR5 receptor expressed in CHO-T-Rex cells assessed as inhibiton of quisqualate-induced calcium mobilization at 0.3 nM treated 10 mins prior to agonist application by fluorescence analysis
# Format: functional, cell-based
# Target sequence in this assay (P41594 21-1212 limits assumed): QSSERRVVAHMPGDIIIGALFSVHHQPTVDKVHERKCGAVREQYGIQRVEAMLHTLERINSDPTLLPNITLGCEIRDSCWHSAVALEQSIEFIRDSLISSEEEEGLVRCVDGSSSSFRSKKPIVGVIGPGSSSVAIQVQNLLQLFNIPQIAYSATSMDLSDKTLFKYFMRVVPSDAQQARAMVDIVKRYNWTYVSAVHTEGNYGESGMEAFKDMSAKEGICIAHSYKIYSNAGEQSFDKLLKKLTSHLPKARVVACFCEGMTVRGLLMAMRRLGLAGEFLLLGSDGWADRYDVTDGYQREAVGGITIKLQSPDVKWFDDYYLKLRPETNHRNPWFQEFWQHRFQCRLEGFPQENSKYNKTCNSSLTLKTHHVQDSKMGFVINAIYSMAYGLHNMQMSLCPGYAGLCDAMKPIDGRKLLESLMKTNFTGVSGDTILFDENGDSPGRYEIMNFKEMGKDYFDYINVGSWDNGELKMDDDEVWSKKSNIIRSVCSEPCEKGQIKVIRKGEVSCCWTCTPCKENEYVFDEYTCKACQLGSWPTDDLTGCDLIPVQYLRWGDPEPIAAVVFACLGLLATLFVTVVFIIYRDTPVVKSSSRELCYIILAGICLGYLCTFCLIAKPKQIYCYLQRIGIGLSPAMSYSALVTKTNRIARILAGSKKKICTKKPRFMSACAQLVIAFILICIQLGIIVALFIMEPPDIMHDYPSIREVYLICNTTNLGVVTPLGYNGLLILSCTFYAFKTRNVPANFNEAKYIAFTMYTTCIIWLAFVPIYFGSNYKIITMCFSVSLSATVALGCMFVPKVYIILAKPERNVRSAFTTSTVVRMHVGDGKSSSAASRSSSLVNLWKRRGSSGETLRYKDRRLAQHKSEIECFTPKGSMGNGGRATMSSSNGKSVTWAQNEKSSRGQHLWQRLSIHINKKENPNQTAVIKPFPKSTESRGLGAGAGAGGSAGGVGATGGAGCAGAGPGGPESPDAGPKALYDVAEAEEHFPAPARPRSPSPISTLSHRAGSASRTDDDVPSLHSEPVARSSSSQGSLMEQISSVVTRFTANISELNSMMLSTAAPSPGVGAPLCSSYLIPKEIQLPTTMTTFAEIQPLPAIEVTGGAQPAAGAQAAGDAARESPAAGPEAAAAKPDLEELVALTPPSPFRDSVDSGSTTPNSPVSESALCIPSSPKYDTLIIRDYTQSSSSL
row,inhibition [%],SMILES
1,50,Cc1cccc(C#CC=C2CCN(c3ncccc3[N+](=O)[O-])CC2)n1
